Results reported in ChEMBL document CHEMBL1811821, “Cystic fibrosis: a new target for 4-Imidazo[2,1-b]thiazole-1,4-dihydropyridines” (J Med Chem, 2011).
Active and inactive are the calls of the source. The rule behind the calls is not given here.

Assays:
[1] = Negative ionotropic activity against potassium-induced contraction in guinea pig left atrium assessed as […] at 5 X 10^-6 M relative to control; assay type: functional; conditions: Cavia porcellus, Cardiac atrium
In short: (§1)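 Isolated guinea pig left atrium paced at 1 Hz. Drugs added cumulatively. Negative inotropic effect expressed as percent change from control, n = 5–6. […] Student's t-test against control at each concentration, P < 0.05. Mean ± SEM.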

[2] = system: Cystic fibrosis transmembrane conductance regulator (Homo sapiens), P13569 [F508del]; test: Activity at CFTR F508 deletion mutant expressed in forskolin-stimulated FRT cells assessed as maximal increase in iodine influx measured as YFP quenching rate at 0.2 uM after 24 hrs by fluorescence assay; assay type: cell-based
In short: (§2)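 ΔF508-CFTR and halide-sensitive YFP coexpressed in FRT cells, held at 27 °C for 24 h for rescue, then stimulated 30–40 min with 20 μM forskolin with or without compound at 0.2, 2 and 20 μM. Fluorescence read before and after I– addition (100 mM final). Normalized decay fitted exponentially for maximal quenching rate; dose–response fitted with Hill equation for potency and maximal effect. Three independent determinations.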

[3] = Negative ionotropic activity in potassium depolarized guinea pig longitudinal smooth muscle assessed as inhibition of calcium-induced contraction; assay type: functional, Cavia porcellus
Aorta [4] = test: Vasorelaxant activity in potassium depolarized guinea pig aortic strip assessed as inhibition of calcium-induced contraction at 10^-4 M; assay type: functional; conditions: Cavia porcellus
In short: (§3)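 Guinea pig aortic strips depolarized with 80 mM K+, with cumulative drug addition. Relaxation given as mean ± SEM. […] Student's t-test against control, P < 0.05.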

[5] = system: Cystic fibrosis transmembrane conductance regulator (Homo sapiens), P13569 [F508del]; test: Activity at CFTR F508 deletion mutant expressed in forskolin-stimulated FRT cells assessed as maximal increase in iodine influx measured as YFP quenching rate up to 20 uM after 24 hrs by fluorescence assay; assay type: cell-based; in short: as §2
[6] = Negative chronotropic activity against potassium-induced contraction in guinea pig right atrium assessed as decrease atrial rate at 10^-6 M relative to control; assay type: functional; conditions: Cavia porcellus, Cardiac atrium
In short: (§4)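 Spontaneously beating isolated guinea pig right atrium, pretreatment rate 165–190 beats/min. Drugs added cumulatively. Decrease in atrial rate expressed as percent change from control, n = 7–8. […] Control versus treated tested at each concentration by Student's t-test, P < 0.05. Mean ± SEM.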

[7] = Negative ionotropic activity against potassium-induced contraction in guinea pig left atrium assessed as decrease in developed tension; conditions: Cavia porcellus, Cardiac atrium
[8] = Binding affinity to CFTR F508 deletion mutant expressed in forskolin-stimulated FRT cells assessed as increase in iodine influx measured as YFP quenching rate after 24 hrs by fluorescence assay; assay type: cell-based; in short: as §2
[9] = system: Cystic fibrosis transmembrane conductance regulator (Homo sapiens), P13569 [F508del]; test: Activity at CFTR F508 deletion mutant expressed in forskolin-stimulated FRT cells assessed as maximal increase in iodine influx measured as YFP quenching rate after 24 hrs by fluorescence assay; assay type: cell-based; in short: as §2
[10] = Ratio EC50 for nifedipine to compound for negative […] activity against potassium-induced contraction in left atrium of guinea pig; assay type: functional, Cavia porcellus, Cardiac atrium
[11] = Bronchodilatory activity in guinea pig trachea assessed as inhibition of carbachol-induced contraction; assay type: functional, tissue-based, Cavia porcellus
Cavia porcellus [12] = species on record: Cavia porcellus; test: Negative ionotropic activity in potassium depolarized guinea pig longitudinal smooth muscle assessed as inhibition of calcium-induced contraction at 5 X 10^-8 M; assay type: functional
Cavia porcellus [13] = species on record: Cavia porcellus; test: Negative ionotropic activity in potassium depolarized guinea pig longitudinal smooth muscle assessed as inhibition of calcium-induced contraction at 10^-6 M; assay type: functional
[14] = Bronchodilatory activity in guinea pig trachea assessed as inhibition of carbachol-induced contraction at 10^-4 M; assay type: functional; conditions: Cavia porcellus
Cavia porcellus [15] = species on record: Cavia porcellus; test: Negative ionotropic activity in potassium depolarized guinea pig longitudinal smooth muscle assessed as inhibition of calcium-induced contraction at 5 X 10^-5 M; assay type: functional
[16] = Bronchodilatory activity in guinea pig trachea assessed as inhibition of carbachol-induced contraction at 10^-5 M; assay type: functional; conditions: Cavia porcellus
Cavia porcellus [17] = species on record: Cavia porcellus; test: Negative ionotropic activity in potassium depolarized guinea pig longitudinal smooth muscle assessed as inhibition of calcium-induced contraction at 10^-5 M; assay type: functional
[18] = Negative ionotropic activity against potassium-induced contraction in guinea pig left atrium assessed as […] at 10^-5 M relative to control; assay type: functional; conditions: Cavia porcellus, Cardiac atrium; in short: as §1
Aorta [19] = test: Vasorelaxant activity in potassium depolarized guinea pig aortic strip assessed as inhibition of calcium-induced contraction at 10^-5 M; assay type: functional; conditions: Cavia porcellus; in short: as §3
[20] = Negative chronotropic activity against potassium-induced contraction in guinea pig right atrium assessed as decrease atrial rate; assay type: functional, tissue-based; conditions: Cavia porcellus, Cardiac atrium; in short: as §4
[21] = Negative chronotropic activity against potassium-induced contraction in guinea pig right atrium assessed as decrease atrial rate at 10^-5 M relative to control; assay type: functional; conditions: Cavia porcellus, Cardiac atrium; in short: as §4
[22] = Negative ionotropic activity against potassium-induced contraction in guinea pig left atrium assessed as […] at 10^-4 M relative to control; assay type: functional; conditions: Cavia porcellus, Cardiac atrium; in short: as §1
[23] = Negative chronotropic activity against potassium-induced contraction in guinea pig right atrium assessed as decrease atrial rate at 10^-4 M relative to control; assay type: functional; conditions: Cavia porcellus, Cardiac atrium; in short: as §4
[24] = Ratio EC50 for negative chronotropic activity against potassium-induced contraction in guinea pig right atrium to EC50 for negative […] activity against potassium-induced contraction in guinea pig left atrium; assay type: functional, Cavia porcellus, Cardiac atrium
[25] = Bronchodilatory activity in guinea pig trachea assessed as inhibition of carbachol-induced contraction at 10^-7 M; assay type: functional; conditions: Cavia porcellus

Cystic fibrosis transmembrane conductance regulator (Homo sapiens), P13569 [F508del], sequence (P13569 as listed by the source): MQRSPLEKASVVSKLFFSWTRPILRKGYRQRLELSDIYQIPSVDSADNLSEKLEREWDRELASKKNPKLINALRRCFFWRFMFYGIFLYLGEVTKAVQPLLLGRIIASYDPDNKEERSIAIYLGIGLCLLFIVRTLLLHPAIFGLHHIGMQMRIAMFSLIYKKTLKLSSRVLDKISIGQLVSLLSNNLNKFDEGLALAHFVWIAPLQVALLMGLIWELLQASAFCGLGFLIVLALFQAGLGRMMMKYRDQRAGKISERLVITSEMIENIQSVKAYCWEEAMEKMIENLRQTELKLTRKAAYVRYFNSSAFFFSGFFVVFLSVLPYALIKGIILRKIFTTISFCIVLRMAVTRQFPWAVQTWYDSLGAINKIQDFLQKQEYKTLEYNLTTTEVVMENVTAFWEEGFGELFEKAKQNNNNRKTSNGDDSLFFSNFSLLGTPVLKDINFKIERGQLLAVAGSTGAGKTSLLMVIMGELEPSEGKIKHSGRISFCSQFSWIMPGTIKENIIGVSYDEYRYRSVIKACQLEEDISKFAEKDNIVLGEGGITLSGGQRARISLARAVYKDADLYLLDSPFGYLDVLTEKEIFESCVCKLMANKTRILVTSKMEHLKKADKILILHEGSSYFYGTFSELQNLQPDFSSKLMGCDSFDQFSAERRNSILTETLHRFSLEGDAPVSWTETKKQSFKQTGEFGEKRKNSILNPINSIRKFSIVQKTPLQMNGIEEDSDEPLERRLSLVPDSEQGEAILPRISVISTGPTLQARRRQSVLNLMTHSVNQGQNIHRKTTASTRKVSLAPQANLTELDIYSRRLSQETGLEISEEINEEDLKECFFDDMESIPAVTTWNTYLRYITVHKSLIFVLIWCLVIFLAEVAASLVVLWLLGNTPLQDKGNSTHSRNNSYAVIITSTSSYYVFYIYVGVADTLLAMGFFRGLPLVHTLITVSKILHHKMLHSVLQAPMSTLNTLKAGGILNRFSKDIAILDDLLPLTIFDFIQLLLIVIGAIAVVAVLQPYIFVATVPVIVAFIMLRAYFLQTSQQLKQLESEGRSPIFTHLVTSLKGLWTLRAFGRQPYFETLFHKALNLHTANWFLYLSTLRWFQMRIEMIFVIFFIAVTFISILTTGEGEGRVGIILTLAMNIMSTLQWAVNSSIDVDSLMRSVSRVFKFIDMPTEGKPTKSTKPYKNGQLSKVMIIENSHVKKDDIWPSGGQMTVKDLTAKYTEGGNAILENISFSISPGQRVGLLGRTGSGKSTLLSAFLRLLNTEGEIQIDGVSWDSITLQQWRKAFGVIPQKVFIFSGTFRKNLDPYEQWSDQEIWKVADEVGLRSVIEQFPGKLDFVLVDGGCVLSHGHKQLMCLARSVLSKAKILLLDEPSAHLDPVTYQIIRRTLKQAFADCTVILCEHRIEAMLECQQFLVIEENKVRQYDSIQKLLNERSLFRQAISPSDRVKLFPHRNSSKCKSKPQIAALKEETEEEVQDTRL

Row | Compound | Activity [2] | IC50 [3] [nM] | Activity [5] | Emax [9] [ms-1] | Kd [8] [nM] | inhibition (Cavia porcellus [13]) [%] | further results
1 | C=CCOC(=O)C1=C(C)NC(C)=C(C(=O)OCC=C)C1c1c(-c2cc(OC)ccc2OC)nc2sccn12 | inactive | 320 | inactive |  |  |  | inhibition at 5 µM [1]: 81%; inhibition at 100 µM (Aorta [4]): 31%; inhibition at 1 µM [6]: 32%; EC50 [7]: 340 nM
2 | COC(=O)C1=C(C)NC(C)=C(C(=O)OC)C1c1c(Cl)nc2scc(C)n12 | inactive | 510 |  | 60 | 21400 |  | Ratio EC50 [10]: 2.6
3 | COC(=O)C1=C(C)NC(C)=C(C(=O)OC)C1c1c(-c2cccc(OC(F)(F)F)c2)nc2sccn12 | inactive | 18 |  | 64 | 1400 |  | IC50 [11]: 58 nM; inhibition (Cavia porcellus [12]): 76%
4 | CCOC(=O)C1=C(C)NC(C)=C(C(=O)OCC)C1c1c(-c2ccccc2)nc2sc(C)cn12 | inactive | 250 |  | 60 | 14800 | 83 | inhibition at 10 µM [18]: 44%; inhibition at 10 µM (Aorta [19]): 5%; EC50 [20]: 7150 nM; inhibition at 10 µM [21]: 84%
5 | COC(=O)C1=C(C)NC(C)=C(C(=O)OC)C1c1c(-c2ccccc2)nc2n1CCS2 | inactive | 260 | inactive |  |  | 80 | inhibition at 100 µM [22]: 78%; EC50 [20]: 8630 nM; inhibition at 100 µM [23]: 90%; Ratio EC50 [24]: 22; inhibition at 100 µM (Aorta [4]): 46%; EC50 [7]: 390 nM
6 | COC(=O)C1=C(C)NC(C)=C(C(=O)OC)C1c1c(-c2cccc(OC)c2)nc2sccn12 | inactive |  |  | 60 | 34200 |  | 
7 | COC(=O)C1=C(C)NC(C)=C(C(=O)OC)C1c1c(C(F)(F)F)nc2sc(C)cn12 | inactive | 95 |  | 60 | 12000 | 92 | IC50 [11]: 31 nM; inhibition at 0.1 µM [25]: 64%

The next lines start with results.

Row | Activity [2] | IC50 [3] [nM] | Activity [5] | Emax [9] [ms-1] | Compound | Kd [8] [nM] | inhibition (Cavia porcellus [13]) [%] | further results
8 | inactive | 680 |  | 60 | COC(=O)C1=C(C)NC(C)=C(C(=O)OC)C1c1c(Cl)nc2sc(Cl)cn12 | 6800 | 60 | IC50 [11]: 3660 nM; inhibition at 100 µM [14]: 87%; Ratio EC50 [10]: 2.6
9 | inactive |  | inactive |  | COC(=O)C1=C(C)NC(C)=C(C(=O)OC)C1c1c(-c2cc(OC)c(OC)c(OC)c2)nc2sc(Cl)cn12 |  |  | 
10 | inactive | 1140 | inactive |  | COC(=O)C1=C(C)NC(C)=C(C(=O)OC)C1c1c(-c2cc(OC)ccc2OC)nc2sc(Cl)cn12 |  |  | inhibition (Cavia porcellus [15]): 91%
11 | inactive | 8830 | inactive |  | COC(=O)C1=C(C)NC(C)=C(C(=O)OC)C1c1c(C)nc2sc(C)cn12 |  |  | inhibition at 10 µM [16]: 27%; inhibition (Cavia porcellus [17]): 70%
12 | inactive |  | inactive |  | COC(=O)C1=C(C)NC(C)=C(C(=O)OC)C1c1c(-c2c(OC)ccc(OC)c2[N+](=O)[O-])nc2sccn12 |  |  | 
13 | inactive | 4890 | inactive |  | COC(=O)C1=C(C)NC(C)=C(C(=O)OC)C1c1c(-c2cc(OC)ccc2OC)nc2sc(C)cn12 |  |  | inhibition (Cavia porcellus [17]): 74%
